Source: ChEMBL document CHEMBL1268976, “Stereocontrolled facile synthesis and antimicrobial activity of oximes and oxime ethers of diversely substituted bispidines” (2010)
Converted amounts (≈) assume the structure as drawn.

Tests used:
Format in all cases: functional
[1] = test system: Bacillus subtilis; experiment: Antibacterial activity against Bacillus subtilis by broth microdilution method
In short: (§1)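 In vitro broth microdilution following the NCCLS standard for bacteria (M7-A5). The test panel was Bacillus subtilis, Staphylococcus aureus, Klebsiella pneumoniae and Pseudomonas aeruginosa.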

[2] = test system: Staphylococcus aureus; experiment: Antibacterial activity against Staphylococcus aureus by broth microdilution method; in short: as §1
[3] = test system: Klebsiella pneumoniae; experiment: Antibacterial activity against Klebsiella pneumoniae by broth microdilution method; in short: as §1
[4] = test system: Cryptococcus neoformans; experiment: Antimicrobial activity against Cryptococcus neoformans by broth microdilution method
In short: (§2)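 Fungal panel of Candida albicans, Candida parapsilosis, Aspergillus niger and Cryptococcus neoformans, tested in vitro by standard NCCLS broth microdilution. The yeast susceptibility reference cited is M27-A.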

[5] = test system: Candida albicans; experiment: Antifungal activity against Candida albicans by broth microdilution method; in short: as §2
[6] = test system: Candida parapsilosis; experiment: Antifungal activity against Candida parapsilosis by broth microdilution method; settings: Lodderomyces parapsilosis; in short: as §2
[7] = test system: Pseudomonas aeruginosa; experiment: Antibacterial activity against Pseudomonas aeruginosa by broth microdilution method; in short: as §1
[8] = test system: Aspergillus niger; experiment: Antifungal activity against Aspergillus niger by broth microdilution method; in short: as §2
[9] = test system: Klebsiella pneumoniae; experiment: Ratio of compound MIC90 to gentamicin MIC90 for Klebsiella pneumoniae
[10] = test system: Pseudomonas aeruginosa; experiment: Ratio of gentamicin MIC90 to compound MIC90 for Pseudomonas aeruginosa

Structure (SMILES) | MIC90 [1] [µg/mL] | MIC90 [2] [µg/mL] | MIC90 [3] [µg/mL] | MIC90 [4] [µg/mL] | MIC90 [5] [µg/mL] | MIC90 [6] [µg/mL] | MIC90 [7] [µg/mL] | MIC90 [8] [µg/mL] | Ratio [9] | Ratio [10]
CCOc1ccccc1C1NC(c2ccccc2OCC)C2C(=NOC)C1C(c1ccccc1OCC)NC2c1ccccc1OCC (stereo not drawn) | > 128 | > 128 | > 128 | 16 (≈ 24.6 µM) | > 128 | 64 (≈ 98.5 µM) | 32 (≈ 49.2 µM) | 16 (≈ 24.6 µM) | – | –
CCc1ccc(C2NC(c3ccc(CC)cc3)C3C(=NO)C2C(c2ccc(CC)cc2)NC3c2ccc(CC)cc2)cc1 (stereo not drawn) | > 128 | > 128 | > 128 | > 128 | > 128 | 64 (≈ 112 µM) | 32 (≈ 56 µM) | > 128 | – | –
ON=C1C2C(c3ccccc3)NC(c3ccccc3)C1C(c1ccccc1)NC2c1ccccc1 (stereo not drawn) | > 128 | > 128 | > 128 | > 128 | > 128 | > 128 | > 128 | > 128 | – | –
CON=C1C2C(c3ccccc3C)NC(c3ccccc3C)C1C(c1ccccc1C)NC2c1ccccc1C (stereo not drawn) | > 128 | > 128 | 16 (≈ 30.2 µM) | > 128 | 64 (≈ 121 µM) | 8 (≈ 15.1 µM) | 16 (≈ 30.2 µM) | 64 (≈ 121 µM) | 8 | –
CON=C1C2C(c3ccccc3Br)NC(c3ccccc3Br)C1C(c1ccccc1Br)NC2c1ccccc1Br (stereo not drawn) | > 128 | > 128 | > 128 | > 128 | > 128 | 64 (≈ 81.1 µM) | > 128 | > 128 | – | –
ON=C1C2C(c3ccc(OCc4ccccc4)cc3)NC(c3ccc(OCc4ccccc4)cc3)C1C(c1ccc(OCc3ccccc3)cc1)NC2c1ccc(OCc2ccccc2)cc1 (stereo not drawn) | > 128 | > 128 | > 128 | > 128 | > 128 | > 128 | > 128 | 128 (≈ 145 µM) | – | –
CON=C1C2C(c3ccc(Cl)cc3)NC(c3ccc(Cl)cc3)C1C(c1ccc(Cl)cc1)NC2c1ccc(Cl)cc1 (stereo not drawn) | 128 (≈ 209 µM) | 32 (≈ 52.3 µM) | 4 (≈ 6.54 µM) | > 128 | 4 (≈ 6.54 µM) | > 128 | 8 (≈ 13.1 µM) | 16 (≈ 26.2 µM) | – | –
COc1ccc(C2NC(c3ccc(OC)cc3)C3C(=NO)C2C(c2ccc(OC)cc2)NC3c2ccc(OC)cc2)cc1 (stereo not drawn) | > 128 | 64 (≈ 110 µM) | 64 (≈ 110 µM) | 64 (≈ 110 µM) | > 128 | 64 (≈ 110 µM) | 16 (≈ 27.6 µM) | 16 (≈ 27.6 µM) | – | –

Stronger by MIC90 [1], values ahead:

MIC90 [1] [µg/mL] | MIC90 [2] [µg/mL] | MIC90 [3] [µg/mL] | MIC90 [4] [µg/mL] | MIC90 [5] [µg/mL] | MIC90 [6] [µg/mL] | MIC90 [7] [µg/mL] | MIC90 [8] [µg/mL] | Structure (SMILES) | Ratio [9] | Ratio [10]
64 (≈ 108 µM) | 32 (≈ 53.9 µM) | > 128 | 16 (≈ 26.9 µM) | > 128 | 128 (≈ 216 µM) | 16 (≈ 26.9 µM) | 16 (≈ 26.9 µM) | CON=C1C2C(c3ccc(OC)cc3)NC(c3ccc(OC)cc3)C1C(c1ccc(OC)cc1)NC2c1ccc(OC)cc1 (stereo not drawn) | – | –
64 (≈ 120 µM) | 16 (≈ 30.1 µM) | 64 (≈ 120 µM) | 128 (≈ 241 µM) | 4 (≈ 7.53 µM) | > 128 | 32 (≈ 60.2 µM) | 4 (≈ 7.53 µM) | ON=C1C2C(c3ccc(F)cc3)NC(c3ccc(F)cc3)C1C(c1ccc(F)cc1)NC2c1ccc(F)cc1 (stereo not drawn) | – | –
64 (≈ 97.3 µM) | > 128 | 8 (≈ 12.2 µM) | 8 (≈ 12.2 µM) | 32 (≈ 48.6 µM) | 16 (≈ 24.3 µM) | 4 (≈ 6.08 µM) | 4 (≈ 6.08 µM) | CON=C1C2C(c3ccc(SC)cc3)NC(c3ccc(SC)cc3)C1C(c1ccc(SC)cc1)NC2c1ccc(SC)cc1 (stereo not drawn) | 4 | 4
64 (≈ 121 µM) | > 128 | 8 (≈ 15.1 µM) | > 128 | 64 (≈ 121 µM) | 2 (≈ 3.78 µM) | 4 (≈ 7.55 µM) | 64 (≈ 121 µM) | CON=C1C2C(c3ccc(C)cc3)NC(c3ccc(C)cc3)C1C(c1ccc(C)cc1)NC2c1ccc(C)cc1 (stereo not drawn) | 4 | 4
32 (≈ 58.7 µM) | 64 (≈ 117 µM) | 16 (≈ 29.3 µM) | > 128 | 8 (≈ 14.7 µM) | 64 (≈ 117 µM) | 4 (≈ 7.33 µM) | 4 (≈ 7.33 µM) | CON=C1C2C(c3ccccc3F)NC(c3ccccc3F)C1C(c1ccccc1F)NC2c1ccccc1F (stereo not drawn) | – | –
64 (≈ 108 µM) | > 128 | 8 (≈ 13.5 µM) | 8 (≈ 13.5 µM) | 64 (≈ 108 µM) | 32 (≈ 53.9 µM) | 16 (≈ 26.9 µM) | 4 (≈ 6.74 µM) | CON=C1C2C(c3ccccc3OC)NC(c3ccccc3OC)C1C(c1ccccc1OC)NC2c1ccccc1OC (stereo not drawn) | 4 | –
